{"source": "PubChem BioAssay AID623890", "about": "(Vanderbilt Specialized Chemistry Center, 2012)", "target": "Metabotropic glutamate receptor 5 (Rattus norvegicus) (UniProt P31424)", "sequence (P31424 whole entry, looked up)": "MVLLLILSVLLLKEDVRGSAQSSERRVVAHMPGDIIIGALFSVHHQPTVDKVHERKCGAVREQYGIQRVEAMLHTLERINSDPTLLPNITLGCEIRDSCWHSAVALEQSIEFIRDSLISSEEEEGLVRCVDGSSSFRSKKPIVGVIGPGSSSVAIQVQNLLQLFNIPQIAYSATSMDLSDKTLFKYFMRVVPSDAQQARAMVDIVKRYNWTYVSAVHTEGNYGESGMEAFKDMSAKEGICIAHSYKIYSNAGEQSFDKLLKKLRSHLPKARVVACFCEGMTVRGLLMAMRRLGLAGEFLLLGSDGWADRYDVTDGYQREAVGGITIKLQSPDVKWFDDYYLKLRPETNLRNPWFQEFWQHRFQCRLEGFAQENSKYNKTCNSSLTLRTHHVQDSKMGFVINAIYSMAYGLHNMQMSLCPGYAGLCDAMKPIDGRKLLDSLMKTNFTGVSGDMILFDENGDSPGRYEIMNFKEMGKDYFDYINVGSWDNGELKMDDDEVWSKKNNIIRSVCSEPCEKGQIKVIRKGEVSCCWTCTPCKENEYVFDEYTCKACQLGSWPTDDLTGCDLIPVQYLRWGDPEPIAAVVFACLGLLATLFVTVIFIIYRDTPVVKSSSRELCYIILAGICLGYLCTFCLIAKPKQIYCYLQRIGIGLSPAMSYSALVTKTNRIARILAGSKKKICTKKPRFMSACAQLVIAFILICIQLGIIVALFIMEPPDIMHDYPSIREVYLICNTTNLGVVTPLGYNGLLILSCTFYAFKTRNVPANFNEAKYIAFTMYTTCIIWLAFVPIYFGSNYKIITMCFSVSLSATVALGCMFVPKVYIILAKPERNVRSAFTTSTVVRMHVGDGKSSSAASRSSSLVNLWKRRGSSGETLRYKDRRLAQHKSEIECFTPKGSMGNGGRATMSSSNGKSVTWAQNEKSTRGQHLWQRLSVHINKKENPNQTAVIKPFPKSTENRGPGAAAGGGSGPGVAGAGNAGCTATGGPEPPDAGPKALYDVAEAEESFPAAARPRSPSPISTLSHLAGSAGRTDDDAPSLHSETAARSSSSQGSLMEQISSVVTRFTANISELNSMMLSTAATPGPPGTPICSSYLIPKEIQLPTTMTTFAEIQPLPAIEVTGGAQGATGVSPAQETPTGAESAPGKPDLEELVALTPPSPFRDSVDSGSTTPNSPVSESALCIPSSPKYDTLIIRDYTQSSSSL", "assay": "off-target activity at rat mGlu5, profiling panel, selectivity assay for mGlu4 lead optimization, cell-based, calcium flux, Fluo-4 (AID 623890)", "conditions": "rat mGlu5 cells, Fluo-4 calcium flux, glutamate CRC shift, at 10 µM", "in_short": "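Measure: peak post-agonist fluorescence rise, normalized to baseline and pre-agonist point, four-parameter logistic fit; material: rat mGlu5-expressing cells loaded with Fluo-4 AM calcium dye; probe or stimulus: glutamate as agonist, added after compound; incubation: compound about 2.5 min before glutamate, then roughly 3 min signal recording; detection: Fluo-4 calcium fluorescence, ex 470/em 540 nm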", "data": [{"smiles": "O=C(Nc1cccc(Cl)c1)c1ccccn1", "values": [{"measurement": "fold shift of glutamate EC50", "value": 0.304}, {"measurement": "max response", "setting": "measured here: glutamate max response with compound", "value": 74, "unit": "%"}]}]}
